Experiments:
[1] = tested on: Candida albicans, Escherichia coli, Enterococcus faecalis, and Staphylococcus epidermidis; details: ref 41,42 (Aβ); 43 (hIAPP); 44,45 (GNNQQNY); 46 (KLVFFGAIL); cited from earlier work
[2] = target: T1, human calcitonin1-32 (hCT) (Homo sapiens, UniProt P01258); assay: AFM morphology of aggregates, hCT; format: biochemical; details: pure hCT 20 μM, 24 h
T1 sequence (P01258 85-116): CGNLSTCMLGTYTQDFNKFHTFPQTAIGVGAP
Outline: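 AFM imaging of samples taken at different time points of the ThT kinetics runs. hCT at 20 μM was incubated alone or with 5–20 μM test defensin at 37 °C. Fibril heights and lengths were measured from the images.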

[3] = target: T1, human calcitonin1-32 (hCT); assay: CD secondary structure, hCT; format: biochemical; details: pure 20 μM, 10 mM sodium phosphate pH 7.4, 37 °C, 24–72 h, BeStSel
Outline: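 Aβ, hIAPP or hCT at 20 μM, alone or co-incubated with test defensin at 37 °C. Circular dichroism spectra were deconvoluted with BestSel into secondary-structure fractions, including β-structure content.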

SH-SY5Y cells [4] = assay: MTT cell viability, SH-SY5Y; format: cell-based, human; details: pure amyloid 20 μM, 24 h
SH-SY5Y cells [5] = assay: LDH cytotoxicity, SH-SY5Y; format: cell-based, human; details: pure amyloid 20 μM, 24 h; % of positive control
[6] = target: human islet amyloid polypeptide1-37 (hIAPP) (Homo sapiens, UniProt P10997); assay: CD secondary structure, hIAPP; format: biochemical; details: pure 20 μM, 10 mM sodium phosphate pH 7.4, 37 °C, 24–72 h, BeStSel
human islet amyloid polypeptide1-37 (hIAPP), sequence (P10997 34-70): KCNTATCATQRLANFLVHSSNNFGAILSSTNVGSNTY
Outline: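 Samples held 20 μM hIAPP with 0, 5 or 20 μM defensin. Circular dichroism spectra were recorded on the aggregates. Secondary-structure fractions, including β-structure content, were fitted from the spectra with BestSel.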

RIN-m5F cells [7] = assay: MTT cell viability, RIN-m5F; format: cell-based, rat; details: pure amyloid 20 μM, 24 h
RIN-m5F cells [8] = assay: LDH cytotoxicity, RIN-m5F; format: cell-based, rat; details: pure amyloid 20 μM, 24 h; % of positive control
Staphylococcus aureus = details: cited from earlier work
Escherichia coli = details: cited from earlier work

Compound: KLVFFGAIL
- antibacterial and antifungal activities [1]: antibacterial and antifungal activities

Compound: CC[C@H](C)[C@H](NC(=O)[C@H](C)NC(=O)[C@@H](NC(=O)[C@H](CCC(N)=O)NC(=O)[C@@H]1CCCN1C(=O)[C@H](Cc1ccccc1)NC(=O)[C@@H](NC(=O)[C@H](Cc1c[nH]cn1)NC(=O)[C@H](Cc1ccccc1)NC(=O)[C@H](CCCCN)NC(=O)[C@H](CC(N)=O)NC(=O)[C@H](Cc1ccccc1)NC(=O)[C@H](CC(=O)O)NC(=O)[C@H](CCC(N)=O)NC(=O)[C@@H](NC(=O)[C@H](Cc1ccc(O)cc1)NC(=O)[C@@H](NC(=O)CNC(=O)[C@H](CC(C)C)NC(=O)[C@H](CCSC)NC(=O)[C@@H]1CSSC[C@H](N)C(=O)NCC(=O)N[C@@H](CC(N)=O)C(=O)N[C@@H](CC(C)C)C(=O)N[C@@H](CO)C(=O)N[C@@H]([C@@H](C)O)C(=O)N1)[C@@H](C)O)[C@@H](C)O)[C@@H](C)O)[C@@H](C)O)C(=O)NCC(=O)N[C@H](C(=O)NCC(=O)N[C@@H](C)C(=O)N1CCC[C@H]1C(N)=O)C(C)C [hCT]
- average height of fibrils [2]: 16 nm
- average length of fibrils ([2]; N up to 40): 477 nm
- β-structure content [3]: 56.4%
- cell viability (SH-SY5Y cells [4]): 67%
- cell toxicity (SH-SY5Y cells [5]): 35%

Compound: GNNQQNY
- antibacterial and antifungal activities [1]: antibacterial and antifungal activities

Compound: CC[C@H](C)[C@H](NC(=O)[C@H](C)NC(=O)CNC(=O)[C@H](Cc1ccccc1)NC(=O)[C@H](CC(N)=O)NC(=O)[C@H](CC(N)=O)NC(=O)[C@H](CO)NC(=O)[C@H](CO)NC(=O)[C@H](Cc1c[nH]cn1)NC(=O)[C@@H](NC(=O)[C@H](CC(C)C)NC(=O)[C@H](Cc1ccccc1)NC(=O)[C@H](CC(N)=O)NC(=O)[C@H](C)NC(=O)[C@H](CC(C)C)NC(=O)[C@H](CCCNC(=N)N)NC(=O)[C@H](CCC(N)=O)NC(=O)[C@@H](NC(=O)[C@H](C)NC(=O)[C@@H]1CSSC[C@H](NC(=O)[C@@H](N)CCCCN)C(=O)N[C@@H](CC(N)=O)C(=O)N[C@@H]([C@@H](C)O)C(=O)N[C@@H](C)C(=O)N[C@@H]([C@@H](C)O)C(=O)N1)[C@@H](C)O)C(C)C)C(=O)N[C@@H](CC(C)C)C(=O)N[C@@H](CO)C(=O)N[C@@H](CO)C(=O)N[C@H](C(=O)N[C@@H](CC(N)=O)C(=O)N[C@H](C(=O)NCC(=O)N[C@@H](CO)C(=O)N[C@@H](CC(N)=O)C(=O)N[C@H](C(=O)N[C@@H](Cc1ccc(O)cc1)C(N)=O)[C@@H](C)O)C(C)C)[C@@H](C)O [hIAPP]
- β-structure content [6]: 48.5%
- cell viability (RIN-m5F cells [7]): 55%
- cell toxicity (RIN-m5F cells [8]): 25%
- bacteria growth (Staphylococcus aureus): hinder Staphylococcus aureus and Escherichia coli bacteria growth
- bacteria growth (Escherichia coli): hinder Staphylococcus aureus and Escherichia coli bacteria growth
- antibacterial and antifungal activities [1]: antibacterial and antifungal activities

From paper PMC9214849 (Chemical Science, 2022)
